Active and inactive are the calls of the source.
How the values were obtained:
HT-29 [1] = test: Inhibition of NF-kappaB activation expressed in human HT-29 cells assessed as inhibition of TNFalpha-stimulated IL8 release at 100 uM after 24 hrs by flow cytometric analysis relative to control; format: cell-based
Method in brief: (§1)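 Reporter HT-29-NF-κB-hrGFP cells pretreated 2 h with compound (DMSO <0.5%) at the highest concentration with 100% survival, then stimulated with TNF-α (3 ng/mL final) for 18–24 h at 37 °C. IL-8 in clarified supernatant measured by flow cytometric bead assay (500 events). Expressed as % of TNF-α/DMSO control ± SD; thalidomide as reference.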

Salmonella typhimurium [2] = test: Induction of mutagenesis in Salmonella Typhimurium TA98 assessed as number of revertants at 4 to 350 ug/plate in absence of mouse liver S9 fraction; format: toxicity, organism-based; conditions: salmonella enterica subsp. enterica serovar typhimurium
Method in brief: (§2)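 S. typhimurium TA98, plate incorporation on minimal glucose (Vogel-Bonner) agar. Compounds were in DMSO, dosed in triplicate with a top non-toxic dose of 250 or 350 µg/plate. Runs were without S9 (positive control 4-nitro-o-phenylenediamine, 20 µg/plate) or with 500 µL Aroclor-induced mouse liver S9 (positive control 2-aminofluorene, 10 µg/plate), plus a DMSO control. Revertants were counted manually; mutagenic means ≥2-fold spontaneous revertants at two consecutive doses.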

Salmonella typhimurium [3] = test: Induction of mutagenesis in Salmonella Typhimurium TA98 assessed as number of revertants at 4 to 350 ug/plate in presence of mouse liver S9 fraction; format: toxicity, organism-based; conditions: salmonella enterica subsp. enterica serovar typhimurium; method in brief: as §2
Rattus norvegicus [4] = test: Antihyperalgesic activity against carrageenan-induced thermal hyperalgesia in Wistar rat assessed as latency of withdrawal response at 100 umol/kg, po administered 1 hr before carrageenan challenge measured after 30 to 240 mins by hot plate test; format: functional, organism-based
Method in brief: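 Wistar rats of both sexes (150–200 g) dosed orally at 100 µmol/kg as suspension in 5% arabic gum in saline, vehicle controls. After 1 h, 1% carrageenan (1 mg/paw) or saline injected subplantar. Left hind paw withdrawal latency on hot plate at 51 ± 0.1 °C read at 0–240 min, 20 s cut-off. Δ latency = time-0 latency minus later latency; mean ± SEM, n = 8–10; Student t-test.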

HT-29 [5] = test: Inhibition of TNFalpha-induced NF-kappaB activation expressed in human HT-29 cells coexpressing hrGFP at 100 uM after 24 hrs by propidium iodide staining-based flow cytometric analysis relative to control; format: cell-based
Method in brief: (§3)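 HT-29 cells stably expressing NF-κB-driven hrGFP given compound (DMSO <0.5%) for 2 h at the maximum non-cytotoxic concentration, then TNF-α at 3 ng/mL final for 18–24 h. Cells trypsinised and stained with propidium iodide; 5000 events gated on FSC/SSC. The %GFP-positive among PI-excluding live cells is normalised to TNF-α/DMSO control, ± SD.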

Mus musculus = test: Analgesic activity in albino mouse assessed as inhibition of acetic acid-induced abdominal constriction at 100 umol/kg, po administered 1 hr before acetic acid challenge measured after 60 mins relative to control; format: functional; conditions: Abdomen
Method in brief: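 Albino mice of both sexes (18–23 g) were dosed orally as a suspension in 5% arabic gum in saline, with vehicle controls. After 1 h they received 0.6% acetic acid ip (0.1 mL/10 g). Constrictions were counted for 20 min starting 10 min after injection. Data are % inhibition vs vehicle, mean ± SEM, Student t-test.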

Salmonella typhimurium [6] = test: Induction of mutagenesis in Salmonella Typhimurium TA98 assessed as number of revertants at 3.1 to 250 ug/plate in presence of mouse liver S9 fraction; format: toxicity, organism-based; conditions: salmonella enterica subsp. enterica serovar typhimurium; method in brief: as §2
[7] = Inhibition of soybean lipoxygenase using arachidonic acid as substrate; set-up: species or system Glycine max
Method in brief: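 Soybean 15-lipoxygenase kit assay, arachidonic acid substrate, H2O2 as lipoxygenating agent in 0.1 M Tris-HCl pH 7.4. Single-point screen at 50 µM. IC50 found by varying concentration over 10–100 µM. Quercetin at 4 µM as positive control; duplicate means; Student t-test.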

Rattus norvegicus [8] = test: Antihyperalgesic activity against carrageenan-induced thermal hyperalgesia in Wistar rat assessed as latency of withdrawal response at 100 umol/kg, po administered 1 hr before carrageenan challenge measured after 1 hr by hot plate test; format: functional
Method in brief: (§4)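 Wistar rats of both sexes (150–200 g) were dosed orally as a suspension in 5% arabic gum in saline, with vehicle controls. After 1 h, 0.1 mL 1% carrageenan (1 mg/paw) or saline was injected subplantar into the hind paws. Left hind paw withdrawal latency was read on a 51 °C hot plate at 0–240 min (cut-off 20 s). Δlatency = time-0 minus later latency; mean ± SEM, n = 8–10; t-test.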

Salmonella typhimurium [9] = test: Induction of mutagenesis in Salmonella Typhimurium TA98 assessed as number of revertants at 3.1 to 250 ug/plate in absence of mouse liver S9 fraction; format: toxicity, organism-based; conditions: salmonella enterica subsp. enterica serovar typhimurium; method in brief: as §2
[10] = Induction of NO release in 0.1 M Tris-HCl and 0.1 mM DTPA at pH 7.4 measured for 20 mins in presence of cysteine; format: physicochemical; conditions: buffer, pH 7.4, 20 min
Method in brief: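 Electrochemical NO detection with an ISO-NOP sensor. Compounds in DMSO added to 0.1 M Tris-HCl, 0.1 mM DTPA at pH 7.4 or 8.3. Cysteine (300 or 100 µM) added and NO recorded for 20 min at 25 or 37 °C; compound:Cys ratio 1:1 at 25 °C, with 3:1 and 37 °C runs also made.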

HT-29 [11] = test: Inhibition of NF-kappaB activation expressed in human HT-29 cells assessed as inhibition of TNFalpha-stimulated IL8 release at 400 uM after 24 hrs by flow cytometric analysis relative to Thal; format: cell-based; method in brief: as §1
Salmonella typhimurium [12] = test: Induction of mutagenesis in Salmonella Typhimurium TA98 assessed as number of revertants at 6 to 500 ug/plate in presence of mouse liver S9 fraction; format: toxicity, organism-based; conditions: salmonella enterica subsp. enterica serovar typhimurium
HT-29 [13] = test: Inhibition of NF-kappaB activation expressed in human HT-29 cells assessed as inhibition of TNFalpha-stimulated IL8 release at 50 uM after 24 hrs by flow cytometric analysis relative to control; format: cell-based; method in brief: as §1
Salmonella typhimurium [14] = test: Induction of mutagenesis in Salmonella Typhimurium TA98 assessed as number of revertants at 6 to 500 ug/plate in absence of mouse liver S9 fraction; format: toxicity, organism-based; conditions: salmonella enterica subsp. enterica serovar typhimurium
HT-29 [15] = test: Inhibition of TNF-alpha-induced NFkappaB activation expressed in human HT-29 cells coexpressing hrGFP at 50 uM after 24 hrs by propidium iodide staining-based flow cytometric analysis relative to control; format: cell-based; method in brief: as §3
Rattus norvegicus [16] = test: Antihyperalgesic activity against carrageenan-induced thermal hyperalgesia in Wistar rat assessed as latency of withdrawal response at 100 umol/kg, po administered 1 hr before carrageenan challenge measured after 3 hrs by hot plate test; format: functional; method in brief: as §4

| Structure (SMILES) | inhibition (HT-29 [1]) | Activity (Salmonella typhimurium [2]) | Activity (Salmonella typhimurium [3]) | Activity (Rattus norvegicus [4]) | NF-kappaB activity (% of TNF-alpha control) (HT-29 [5]) | inhibition in vivo at 100 µmol/kg (Mus musculus) | Activity (Salmonella typhimurium [6]) | IC50 [7] | inhibition in vivo at 100 µmol/kg (Rattus norvegicus [8]) | Activity (Salmonella typhimurium [9]) | Activity [10] | fold change (FC) (HT-29 [11]) | Activity (Salmonella typhimurium [12]) | inhibition (HT-29 [13]) | Activity (Salmonella typhimurium [14]) | NF-kappaB activation (% of TNF-alpha control) (HT-29 [15]) | inhibition in vivo at 100 µmol/kg (Rattus norvegicus [16]) |
| --- | --- | --- | --- | --- | --- | --- | --- | --- | --- | --- | --- | --- | --- | --- | --- | --- | --- |
| Cc1c(C(=O)N/N=C/c2ccc(N(C)C)cc2)no[n+]1[O-] | 98% | Non-toxic | Non-toxic | inactive | 150% | 22% |  |  |  |  |  |  |  |  |  |  |  |
| O=C(N/N=C/c1c(-c2ccccc2)no[n+]1[O-])c1ccc2c(c1)OCO2 | 4% |  |  |  | 12% |  | Non-toxic | > 100 µM | 14% | Non-toxic | 0 nM/min | 16 |  |  |  |  |  |
| Cc1[nH]cnc1C(=O)N/N=C/c1ccc2no[n+]([O-])c2c1 |  |  |  |  |  |  |  |  |  |  | 0 nM/min |  | Non-toxic | 51% | Toxic | 71% | 14% |
